The results in this text go back to ChEMBL document CHEMBL2203100, “Disubstituted quinazoline derivatives as a new type of highly selective ligands for telomeric G-quadruplex DNA” (Eur J Med Chem, 2012).

Active and inactive are the calls of the source. The calls are words filed in the database; no cut-off is given here.

For test [1], the system named is Nucleic Acid. The experiment in a line: Binding affinity to human fluorescent labeled oligonucleotide F21T telomeric G-quadruplex DNA assessed as change in melting temperature at 1 uM by FRET assay in presence of duplex DNA competitor ds26. Format: nucleic-acid assay.
Test [2] has as its target Nucleic Acid. The test is described as follows: Binding affinity to human biotinylated telomeric HTG21 G-quadruplex DNA assessed as equilibrium dissociation constant by SPR assay. Format: nucleic-acid assay. Put shortly: (§1)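 Biotinylated HTG21 (d(GGG[TTAGGG]3)) or duplex DNA was folded in 50 mM Tris-HCl pH 7.2 with 100 mM KCl. About 1000 RU was captured on flow cells 1 and 2, with the third cell as blank. Six ligand concentrations from 0.15625 µM upward were injected for 150 s association and 300 s dissociation at 25 °C. KD came from global Langmuir fitting of the kinetics.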
For orientation: SPR reads the build-up and loss of mass on a sensor chip optically.

The test system of test [3] is Nucleic Acid. The test is described as follows: Binding affinity to human fluorescent labeled oligonucleotide F21T telomeric G-quadruplex DNA assessed as change in melting temperature at 1 uM after 30 secs by FRET assay. In kind it is nucleic-acid assay.
The subject of test [4] is Nucleic Acid. The experiment in a line: Binding affinity to human biotinylated duplex DNA assessed as equilibrium dissociation constant upto 10 to 20 uM by SPR assay. In kind it is nucleic-acid assay. The essentials:
as §1

The subject of test [5] is Nucleic Acid. The test is described as follows: Binding affinity to hairpin fluorescent labeled oligonucleotide F10T duplex DNA assessed as change in melting temperature at 1 uM after 30 secs by FRET assay.
Test [6] deals with Telomerase reverse transcriptase (Homo sapiens, UniProt O14746). The test is described as follows: Inhibition of human telomerase in cell free system after 1 min by TRAP-LIG assay. The note with it: in the assay text read “after 20 mins” for “after 1 min”. The essentials: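 TRAP-LIG used 500 ng protein extract from exponentially growing MCF-7 cells to extend 0.1 µg TS primer. The buffer was 20 mM Tris-HCl pH 8.3, 68 mM KCl, 1.5 mM MgCl2, 1 mM EGTA and 0.05% Tween 20, with 125 µM dNTPs and BSA, plus ligand at various concentrations or none. After 20 min elongation and purification, products were amplified with ACX/TS primers and Taq for 35 cycles (94 °C 30 s, 61 °C 1 min, 72 °C 1 min).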

The test system of test [7] is Nucleic Acid. The experiment in a line: Binding affinity to human telomeric HTG21 G-quadruplex DNA after 6 hrs by CD spectroscopy. Format: nucleic-acid assay. Put shortly: (§2)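 HTG21 in 10 mM Tris-HCl pH 7.2 with 100 mM KCl was titrated with ligand at 0–5 mol equiv. Samples were heated to 95 °C, cooled slowly to room temperature and held at 4 °C for at least 6 h. CD was scanned at 230–450 nm in a 4 mm quartz cuvette with 1 nm bandwidth, 1 nm steps and 0.5 s per point.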

The subject of test [8] is Nucleic Acid. The test is described as follows: Binding affinity to human telomeric HTG21 G-quadruplex DNA after 6 hrs in presence of K+ ions by CD spectroscopy. In kind it is nucleic-acid assay. Put shortly: as §2
Test [9] has as its system HL-60. The experiment in a line: Cytotoxicity against human HL60 cells assessed as cell viability after 48 hrs by MTT assay. Format: functional, cell-based. The note with it: HL-60, 48 h. Put shortly: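 HL60 cells were seeded at 1.0 × 10³ per well and exposed to a range of compound concentrations for 48 h at 37 °C in 5% CO2. MTT (5 mg/mL) was added for 4 h, formazan was dissolved in DMSO and OD was read at 570 nm. Each dose was run in triplicate, and IC50 was taken from mean OD versus concentration curves.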
A general note: Formazan colour is commonly taken as a measure of viable cells.

In test [10] the test system is HL-60. The experiment in a line: Cytotoxicity against human HL60 cells assessed as decrease in population doubling at 2.5 uM after 8 days. In kind it is functional, cell-based.
For test [11], the system named is HL-60. The test is described as follows: Growth inhibition of human HL60 cells assessed as decrease in population doubling at 2.5 uM after 12 days. Format: functional, cell-based.
For test [12], the system named is HL-60. The test is described as follows: Growth inhibition of human HL60 cells assessed as decrease in population doubling at 1.25 uM after 12 days. Format: functional, cell-based.
The test system of test [13] is HL-60. The test is described as follows: Growth inhibition of human HL60 cells assessed as decrease in population doubling at 0.625 uM after 16 days. In kind it is functional, cell-based.
Test [14] deals with HL-60. The test is described as follows: Induction of senescence in human HL60 cells assessed enlarged cells measured every 4 days for 16 days by optical microscopy. In kind it is functional, cell-based. Put shortly: (§3)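 After 16 days of long-term HL60 culture with ligand renewed every 4 days (1.25 µM shown, versus 0.1% DMSO), cells were fixed in 2% formaldehyde/0.2% glutaraldehyde for 15 min at room temperature. They were washed with PBS and stained overnight at 37 °C with X-gal (1 mg/mL). SA-β-Gal and enlarged or flattened morphology were scored by optical microscopy.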

Test [15] concerns HL-60. The experiment in a line: Induction of senescence in human HL60 cells assessed flattened cells measured every 4 days for 16 days by optical microscopy. In kind it is functional, cell-based. Put shortly: as §3
Test [16] deals with HL-60. The test is described as follows: Induction of senescence in human HL60 cells assessed as beta galactosidase activity at 1.25 uM measured every 4 days for 16 days. Format: functional, cell-based. Put shortly: as §3
Test [17] concerns HL-60. The experiment in a line: Induction of telomere shortening in human HL60 cells at 1.25 uM after 16 days by telomeric restriction fragment length assay. Format: functional. The essentials:
(§4)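 HL60 cells were treated with ligand (0.625 or 1.25 µM) or 0.1% DMSO for 16 days. Genomic DNA was digested with HinfI/RsaI and run on a 0.8% agarose gel, then blotted to nylon and fixed at 120 °C for 20 min. The blot was hybridized with a DIG-labeled telomeric probe, bound with anti-DIG-alkaline phosphatase and detected by chemiluminescence.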

Test [18] deals with HL-60. The experiment in a line: Induction of telomere shortening in human HL60 cells at 0.625 uM after 16 days by telomeric restriction fragment length assay. Format: functional, cell-based. Put shortly: as §4
In test [19] the test system is Nucleic Acid. The experiment in a line: Binding affinity to human oligonucleotide telomeric HT6 G-quadruplex DNA by NMR spectroscopy. In kind it is nucleic-acid assay. Put shortly:
(§5)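 1H NMR titration at 400 MHz and 25 °C of 0.5 mM [d(TTAGGG)]4 in 90% H2O/10% D2O with 25 mM potassium phosphate (pH 7.0) and 150 mM KCl. Ligand:quadruplex ratios were 0, 0.25, 0.5, 1 and 2. Water was suppressed by Watergate. Shifts and broadening of DNA signals were followed. The oligonucleotide was HPLC-purified.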

The test system of test [20] is Nucleic Acid. The test is described as follows: Binding affinity to human oligonucleotide telomeric HT6 G-quadruplex DNA at 0.5:1 ligand to quadruplex ratio by NMR spectroscopy. Format: nucleic-acid assay. Put shortly:
as §5

Test [21] has as its system Nucleic Acid. The experiment in a line: Binding affinity to A3 site of human oligonucleotide telomeric HT6 G-quadruplex DNA by NMR spectroscopy. In kind it is nucleic-acid assay. The essentials: as §5
Test [22] relates to Nucleic Acid. The test is described as follows: Binding affinity to G4 site of human oligonucleotide telomeric HT6 G-quadruplex DNA by NMR spectroscopy. In kind it is nucleic-acid assay. The essentials:
as §5

Chain of Telomerase reverse transcriptase (O14746 whole entry): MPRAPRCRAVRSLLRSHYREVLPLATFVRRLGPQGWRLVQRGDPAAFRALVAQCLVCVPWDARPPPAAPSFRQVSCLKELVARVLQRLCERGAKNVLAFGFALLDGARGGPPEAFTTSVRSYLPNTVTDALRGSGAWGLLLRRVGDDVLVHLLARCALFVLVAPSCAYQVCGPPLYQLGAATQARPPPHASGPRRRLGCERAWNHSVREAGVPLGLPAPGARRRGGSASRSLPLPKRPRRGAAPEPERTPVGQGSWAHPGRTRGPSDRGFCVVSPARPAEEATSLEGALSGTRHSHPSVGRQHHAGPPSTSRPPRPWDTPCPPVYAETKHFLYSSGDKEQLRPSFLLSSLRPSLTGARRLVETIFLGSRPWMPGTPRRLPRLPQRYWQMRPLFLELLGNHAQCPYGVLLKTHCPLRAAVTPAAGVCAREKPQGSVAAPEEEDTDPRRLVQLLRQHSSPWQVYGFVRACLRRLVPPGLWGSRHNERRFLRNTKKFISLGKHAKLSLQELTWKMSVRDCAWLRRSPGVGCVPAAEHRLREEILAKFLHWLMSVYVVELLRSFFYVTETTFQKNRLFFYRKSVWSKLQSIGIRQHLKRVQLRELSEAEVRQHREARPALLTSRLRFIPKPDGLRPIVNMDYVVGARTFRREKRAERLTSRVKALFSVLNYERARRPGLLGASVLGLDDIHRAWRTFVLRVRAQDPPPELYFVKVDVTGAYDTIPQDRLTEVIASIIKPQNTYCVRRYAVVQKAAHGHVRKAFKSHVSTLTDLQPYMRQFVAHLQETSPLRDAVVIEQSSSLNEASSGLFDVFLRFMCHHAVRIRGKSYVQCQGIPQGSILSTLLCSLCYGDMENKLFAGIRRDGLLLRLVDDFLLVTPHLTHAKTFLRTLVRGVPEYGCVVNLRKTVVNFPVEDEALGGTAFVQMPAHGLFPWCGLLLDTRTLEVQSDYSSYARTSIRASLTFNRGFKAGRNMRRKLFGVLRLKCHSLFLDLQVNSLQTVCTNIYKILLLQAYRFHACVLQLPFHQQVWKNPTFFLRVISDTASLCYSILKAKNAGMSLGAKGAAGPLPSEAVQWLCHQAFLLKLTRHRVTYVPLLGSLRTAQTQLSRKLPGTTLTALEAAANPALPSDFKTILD

What is called Kd is the free concentration of one partner at which half of the binding sites on the other are occupied at equilibrium, for simple one-to-one binding. Broadly, the ΔTm is the shift of the melting midpoint relative to a reference. With `CN(C)CCCNCC(=O)Nc1cc(Cl)ccc1-c1nc(NCCCN(C)C)c2ccccc2n1`, the outcome in test [1] was Active. The Kd in test [2] came to 0.337 µM. For the same molecule, the values for the shift in melting temperature (ΔTm) in test [3] and in test [5] were 13 °C and 0.3 °C, respectively. For the same molecule, the result in test [4] was inactive.

As for `CN(C)CCCNc1nc(-c2ccc(Cl)cc2NC(=O)CN2CCCC2)nc2ccccc12`, the figures for the ΔTm in test [3] and in test [5] were 7.4 °C and 0.1 °C, respectively.

As to `CN(C)CCCNc1nc(-c2ccc(Cl)cc2NC(=O)CN2CCOCC2)nc2ccccc12`, the result in test [1] was Active. Besides, the ΔTm in [3] was found to be 3.9 °C; in [5], 0 °C.

As to `CN(C)CCCNc1nc(-c2ccc(Cl)cc2NC(=O)CCCN2CCCCC2)nc2ccccc12`, the results for the ΔTm in test [3] and in test [5] were 11.6 °C and 0.2 °C, respectively.

As for `CN(C)CCCNc1nc(-c2ccc(Cl)cc2NC(=O)CCN2CCCCC2)nc2ccccc12`, the ΔTm was 11.8 °C in test [3] and 0.2 °C in test [5].

For the molecule `CCN(CC)CC(=O)Nc1cc(Cl)ccc1-c1nc(NCCCN(C)C)c2ccccc2n1`, the ΔTm in test [3] stood at 4.5 °C; in test [5] it was 0.1 °C.

With `CCN(CC)CCC(=O)Nc1cc(Cl)ccc1-c1nc(NCCCN(C)C)c2ccccc2n1`, the results for the ΔTm in [3] and in test [5] were 14.4 °C and 0.1 °C, respectively.

Consider `CN(C)CCCNc1nc(-c2ccc(Cl)cc2NC(=O)CCN2CCOCC2)nc2ccccc12`, for which, in test [1], the result was Active. For the same molecule, the figures for the ΔTm in test [3] and in test [5] were 8.4 °C and 0.1 °C, respectively.

One may read the IC50 as the concentration that inhibits the measured activity by half. Regarding `CN(C)CCCNc1nc(-c2ccc(Cl)cc2NC(=O)CCCN2CCN(C)CC2)nc2ccccc12`, half-maximal inhibition in [6] (IC50) was put at 7.7 µM. Also, the outcome in test [1] and in test [7] was Active. For the same molecule, the Kd in test [2] worked out at 0.278 µM. For the same molecule, the figures for the ΔTm in [3] and in test [5] were 14.7 °C and 0.4 °C, respectively. In addition, the outcome in [4] was inactive.

As to `CN(C)CCCNc1nc(-c2ccc(Cl)cc2NC(=O)CN2CCN(C)CC2)nc2ccccc12`, the IC50 in [6] was found to be 29.3 µM. Further, the outcome in test [8] and in [1] was Active. In test [2], the Kd was 2.11 µM. Also, the figures for the ΔTm in [3] and in test [5] were 10.1 °C and 0.3 °C, respectively. The outcome in [4] was inactive.

With `CN(C)CCCNc1c2ccccc2nc2c1[nH]c1ccccc12`, the result in test [1] was inactive. For the same molecule, the ΔTm in [3] is 9.9 °C; in [5] it was 5.5 °C.

As for `CN(C)CCCNc1nc(-c2ccc(Cl)cc2N)nc2ccccc12`, the shift in melting temperature (ΔTm) in test [3] is 0.7 °C; in test [5] it was 0.3 °C.

Turning to `CN(C)CCCNc1nc(-c2ccc(Cl)cc2NC(=O)CCN2CCCC2)nc2ccccc12`, the ΔTm in test [3] turned out to be 12.8 °C; in test [5], 0.2 °C.

Consider `CN(C)CCCNc1nc(-c2ccc(Cl)cc2NC(=O)CNCCN2CCCC2)nc2ccccc12`, for which the thermal shift (ΔTm) came out at 10.4 °C in test [3] and 0.3 °C in test [5].

In the case of `CN(C)CCCNc1nc(-c2ccc(Cl)cc2NC(=O)CN2CCCCC2)nc2ccccc12`, the ΔTm in test [3] stood at 5.4 °C; in test [5] it was 0.2 °C.

As to `CN(C)CCCNc1nc(-c2ccc(Cl)cc2NC(=O)CCCN2CCOCC2)nc2ccccc12`, the outcome in [1] was Active. Moreover, the ΔTm came to 9.8 °C in test [3] and 0.1 °C in [5].

For `CCN(CC)CCCNCC(=O)Nc1cc(Cl)ccc1-c1nc(NCCCN(C)C)c2ccccc2n1`, the results for the ΔTm in test [3] and in [5] were 12.3 °C and 0.2 °C, respectively.

In the case of `CN(C)CCCNc1nc(-c2ccc(Cl)cc2NC(=O)CCN2CCN(C)CC2)nc2ccccc12`, the IC50 in test [6] was 7.4 µM; in test [9], 9.6 µM. The outcome in [10], in test [14], in test [15], in [16], in test [18] and in test [1] was Active. For the same molecule, the result in test [7], in [19], in test [20], in test [21] and in test [22] was Active. The “growth inhibition (GI)” value in test [11], in [12] and in test [13] was “Active” in each case. The same molecule gave an Activity in test [17] of 1.2 kilobase. The Kd in test [2] was 0.314 µM. For the same molecule, the ΔTm stood at 15.5 °C in test [3] and 0.3 °C in [5]. Moreover, the result in [4] was inactive.

Take `CN(C)CCCNCCC(=O)Nc1cc(Cl)ccc1-c1nc(NCCCN(C)C)c2ccccc2n1`: the result in [7] was Active.

For the molecule `CN(C)CCCNc1nc(-c2ccc(Cl)cc2NC(=O)CNCCN2CCCCC2)nc2ccccc12`, the ΔTm in [3] worked out at 9.6 °C; in [5] it was 0.2 °C.
